From ChEMBL document CHEMBL1131003, “Nonsymmetric P2/P2' cyclic urea HIV protease inhibitors. Structure-activity relationship, bioavailability, and resistance profile of monoindazole-substituted P2 analogues” (J Med Chem, 1998)
pKi: −log10 of the molar value.

molecular target: Human immunodeficiency virus type 1 protease (Human immunodeficiency virus 1) (UniProt Q72874); assay: Antiviral activity against indinavir virus (HIV-1 mutated at 10R/63P/71V/82T/84V and resistant to indinavir); details: not given

Compared with `O=C(Nc1nccs1)c1cccc(CN2C(=O)N(Cc3ccc4[nH]ncc4c3)[C@H](Cc3ccccc3)[C@H](O)[C@@H](O)[C@H]2Cc2ccccc2)c1`, `Nc1cccc(CN2C(=O)N(Cc3ccc4[nH]ncc4c3)[C@H](Cc3ccccc3)[C@H](O)[C@@H](O)[C@H]2Cc2ccccc2)c1` is higher in IC90 mutant/IC90 WT: 7.3 for the first, 20 for the second.

First: Nc1cccc(CN2C(=O)N(Cc3cccc(N)c3)[C@H](Cc3ccccc3)[C@H](O)[C@@H](O)[C@H]2Cc2ccccc2)c1 [MOZENAVIR]
Second: O=C1N(Cc2ccc(CO)cc2)[C@H](Cc2ccccc2)[C@H](O)[C@@H](O)[C@@H](Cc2ccccc2)N1Cc1ccc(CO)cc1 [DMP-323]
The IC90 mutant/IC90 WT of the first is higher: 27 for the first, 18 for the second.

molecular target: Human immunodeficiency virus type 1 protease (Human immunodeficiency virus 1) (UniProt Q72874); assay: Antiviral activity against ritonavir virus (HIV-1 mutated at 46I/63P/71V/82F/84V and resistant to ritonavir); assay type: functional; details: not given
In short: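 Mutant HIV-1 viruses carrying protease substitutions seen in ritonavir- or indinavir-treated patient isolates; the ritonavir virus carries 46I/63P/71V/82F/84V. IC90 read from a viral p24 readout, following the earlier method.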

Compared with `O=C(Nc1nccs1)c1cccc(CN2C(=O)N(Cc3ccc4[nH]ncc4c3)[C@H](Cc3ccccc3)[C@H](O)[C@@H](O)[C@H]2Cc2ccccc2)c1`, `Nc1cccc(CN2C(=O)N(Cc3ccc4[nH]ncc4c3)[C@H](Cc3ccccc3)[C@H](O)[C@@H](O)[C@H]2Cc2ccccc2)c1` is higher in IC90 mutant/IC90 WT: 9 for the first, 75 for the second.

First: Nc1ccc(CN2C(=O)N(Cc3ccc4[nH]ncc4c3)[C@H](Cc3ccccc3)[C@H](O)[C@@H](O)[C@H]2Cc2ccccc2)cc1
Second: Nc1cccc(CN2C(=O)N(Cc3cccc(N)c3)[C@H](Cc3ccccc3)[C@H](O)[C@@H](O)[C@H]2Cc2ccccc2)c1 [MOZENAVIR]
The IC90 mutant/IC90 WT of the first is higher: 170 for the first, 49 for the second.

For `O=C1N(Cc2ccc(CO)cc2)[C@H](Cc2ccccc2)[C@H](O)[C@@H](O)[C@@H](Cc2ccccc2)N1Cc1ccc(CO)cc1` [DMP-323], the IC90 mutant/IC90 WT was 93.

molecular target: Human immunodeficiency virus type 1 protease (Human immunodeficiency virus 1) (UniProt Q72874); assay: Antiviral activity against mutant virus HIV-1 mutant (84V) strain; assay type: functional; details: not given
In short: (§1)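 I84V single and I84V/V82F double mutant HIV-1, both from in vitro selection under a cyclic urea inhibitor. IC90 measured by yield reduction assay.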

Compared with `O=C(Nc1nccs1)c1cccc(CN2C(=O)N(Cc3ccc4[nH]ncc4c3)[C@H](Cc3ccccc3)[C@H](O)[C@@H](O)[C@H]2Cc2ccccc2)c1`, `Nc1cccc(CN2C(=O)N(Cc3ccc4[nH]ncc4c3)[C@H](Cc3ccccc3)[C@H](O)[C@@H](O)[C@H]2Cc2ccccc2)c1` is higher in IC90 mutant/IC90 WT: 2 for the first, 6.8 for the second.

First: Nc1ccc(CN2C(=O)N(Cc3ccc4[nH]ncc4c3)[C@H](Cc3ccccc3)[C@H](O)[C@@H](O)[C@H]2Cc2ccccc2)cc1
Second: Nc1cccc(CN2C(=O)N(Cc3cccc(N)c3)[C@H](Cc3ccccc3)[C@H](O)[C@@H](O)[C@H]2Cc2ccccc2)c1 [MOZENAVIR]
The IC90 mutant/IC90 WT of the first is higher: 31 for the first, 10 for the second.

In the case of `O=C1N(Cc2ccc(CO)cc2)[C@H](Cc2ccccc2)[C@H](O)[C@@H](O)[C@@H](Cc2ccccc2)N1Cc1ccc(CO)cc1` [DMP-323], the IC90 mutant/IC90 WT was 28.

molecular target: Human immunodeficiency virus type 1 protease (Human immunodeficiency virus 1, UniProt Q72874); assay: Inhibitory activity against HIV protease; details: not given
In short: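 Ki for HIV protease, measured by cleavage of a fluorescent substrate with HPLC analysis, following the earlier method.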

Compared with `O=C(Nc1nccs1)c1cccc(CN2C(=O)N(Cc3ccc4[nH]ncc4c3)[C@H](Cc3ccccc3)[C@H](O)[C@@H](O)[C@H]2Cc2ccccc2)c1`, `CC(=O)c1cccc(CN2C(=O)N(Cc3ccc4[nH]ncc4c3)[C@H](Cc3ccccc3)[C@H](O)[C@@H](O)[C@H]2Cc2ccccc2)c1` is 0.36 log units lower in pKi: 10.80 for the first, 10.44 for the second. The first binds more tightly here.

`Nc1ccc(CN2C(=O)N(Cc3ccc4[nH]ncc4c3)[C@H](Cc3ccccc3)[C@H](O)[C@@H](O)[C@H]2Cc2ccccc2)cc1` and `Nc1cccc(CN2C(=O)N(Cc3ccc4[nH]ncc4c3)[C@H](Cc3ccccc3)[C@H](O)[C@@H](O)[C@H]2Cc2ccccc2)c1` are the same in pKi: 10.52 for the first, 10.52 for the second.

`CNc1cc(CN2C(=O)N(Cc3ccc4[nH]ncc4c3)[C@H](Cc3ccccc3)[C@H](O)[C@@H](O)[C@H]2Cc2ccccc2)ccc1F` and `CNc1cccc(CN2C(=O)N(Cc3ccc4[nH]ncc4c3)[C@H](Cc3ccccc3)[C@H](O)[C@@H](O)[C@H]2Cc2ccccc2)c1` are within 0.2 log units of each other in pKi: 10.57 for the first, 10.41 for the second.

system: not listed separately; assay: Oral bioavailability in dog (dose 10 mg/kg); assay type: ADME, organism-based, Canis lupus familiaris; details: in vivo
In short: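 Dogs, n = 3 per group, given 10 mg/kg in a propylene glycol/polyethylene glycol 400/water formulation, dosed orally and intravenously. F% = AUC po/AUC iv, with AUC from time zero to infinity of the plasma concentration-time curve, normalized for dose.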

Going from `Nc1ccc(CN2C(=O)N(Cc3ccc4[nH]ncc4c3)[C@H](Cc3ccccc3)[C@H](O)[C@@H](O)[C@H]2Cc2ccccc2)cc1` to `Nc1cccc(CN2C(=O)N(Cc3ccc4[nH]ncc4c3)[C@H](Cc3ccccc3)[C@H](O)[C@@H](O)[C@H]2Cc2ccccc2)c1`, the bioavailability falls from 100% to 93%.

Compared with `CNc1cc(CN2C(=O)N(Cc3ccc4[nH]ncc4c3)[C@H](Cc3ccccc3)[C@H](O)[C@@H](O)[C@H]2Cc2ccccc2)ccc1F`, `CNc1cccc(CN2C(=O)N(Cc3ccc4[nH]ncc4c3)[C@H](Cc3ccccc3)[C@H](O)[C@@H](O)[C@H]2Cc2ccccc2)c1` is higher in bioavailability: 14% for the first, 92% for the second.

`CC(=O)c1cccc(CN2C(=O)N(Cc3ccc4[nH]ncc4c3)[C@H](Cc3ccccc3)[C@H](O)[C@@H](O)[C@H]2Cc2ccccc2)c1` gave a bioavailability of 25%.

system: MT2; assay: Antiviral potency evaluated by measuring accumulation of viral RNA transcripts 3 days after infection of MT-2 cells with HIV-1 RF; assay type: functional; details: Homo sapiens, MT2, 72 h

First: O=C(Nc1nccs1)c1cccc(CN2C(=O)N(Cc3ccc4[nH]ncc4c3)[C@H](Cc3ccccc3)[C@H](O)[C@@H](O)[C@H]2Cc2ccccc2)c1
Second: CC(=O)c1cccc(CN2C(=O)N(Cc3ccc4[nH]ncc4c3)[C@H](Cc3ccccc3)[C@H](O)[C@@H](O)[C@H]2Cc2ccccc2)c1
The IC90 of the first is 1.9-fold lower: 8 nM for the first, 15 nM for the second.

`Nc1ccc(CN2C(=O)N(Cc3ccc4[nH]ncc4c3)[C@H](Cc3ccccc3)[C@H](O)[C@@H](O)[C@H]2Cc2ccccc2)cc1` and `Nc1cccc(CN2C(=O)N(Cc3ccc4[nH]ncc4c3)[C@H](Cc3ccccc3)[C@H](O)[C@@H](O)[C@H]2Cc2ccccc2)c1` are the same in IC90: 11 nM for the first, 11 nM for the second.

`CNc1cc(CN2C(=O)N(Cc3ccc4[nH]ncc4c3)[C@H](Cc3ccccc3)[C@H](O)[C@@H](O)[C@H]2Cc2ccccc2)ccc1F` and `CNc1cccc(CN2C(=O)N(Cc3ccc4[nH]ncc4c3)[C@H](Cc3ccccc3)[C@H](O)[C@@H](O)[C@H]2Cc2ccccc2)c1` are within 1.5-fold of each other in IC90: 7 nM for the first, 8 nM for the second.

First: Nc1cccc(CN2C(=O)N(Cc3cccc(N)c3)[C@H](Cc3ccccc3)[C@H](O)[C@@H](O)[C@H]2Cc2ccccc2)c1 [MOZENAVIR]
Second: O=C1N(Cc2ccc(CO)cc2)[C@H](Cc2ccccc2)[C@H](O)[C@@H](O)[C@@H](Cc2ccccc2)N1Cc1ccc(CO)cc1 [DMP-323]
The IC90 of the first is 2.3-fold higher: 130 nM for the first, 57 nM for the second.

molecular target: Human immunodeficiency virus type 1 protease (Human immunodeficiency virus 1) (UniProt Q72874); assay: Antiviral activity against mutant virus HIV-1 mutant (84V/82F) strain; assay type: functional; details: not given
In short: as §1

First: O=C(Nc1nccs1)c1cccc(CN2C(=O)N(Cc3ccc4[nH]ncc4c3)[C@H](Cc3ccccc3)[C@H](O)[C@@H](O)[C@H]2Cc2ccccc2)c1
Second: Nc1cccc(CN2C(=O)N(Cc3ccc4[nH]ncc4c3)[C@H](Cc3ccccc3)[C@H](O)[C@@H](O)[C@H]2Cc2ccccc2)c1
The IC90 mutant/IC90 WT of the first is lower: 22 for the first, 200 for the second.

Going from `Nc1ccc(CN2C(=O)N(Cc3ccc4[nH]ncc4c3)[C@H](Cc3ccccc3)[C@H](O)[C@@H](O)[C@H]2Cc2ccccc2)cc1` to `Nc1cccc(CN2C(=O)N(Cc3cccc(N)c3)[C@H](Cc3ccccc3)[C@H](O)[C@@H](O)[C@H]2Cc2ccccc2)c1` [MOZENAVIR], the IC90 mutant/IC90 WT falls from 240 to 100.

Work on `O=C1N(Cc2ccc(CO)cc2)[C@H](Cc2ccccc2)[C@H](O)[C@@H](O)[C@@H](Cc2ccccc2)N1Cc1ccc(CO)cc1` [DMP-323] yielded an IC90 mutant/IC90 WT of 97.

system: not listed separately; assay: Peak plasma concentration was measured in dogs; assay type: ADME, organism-based, Canis lupus familiaris; details: dog

`Nc1ccc(CN2C(=O)N(Cc3ccc4[nH]ncc4c3)[C@H](Cc3ccccc3)[C@H](O)[C@@H](O)[C@H]2Cc2ccccc2)cc1` and `Nc1cccc(CN2C(=O)N(Cc3ccc4[nH]ncc4c3)[C@H](Cc3ccccc3)[C@H](O)[C@@H](O)[C@H]2Cc2ccccc2)c1` are within 1.5-fold of each other in Cmax: 10.6 µM for the first, 7.2 µM for the second.

Going from `CNc1cc(CN2C(=O)N(Cc3ccc4[nH]ncc4c3)[C@H](Cc3ccccc3)[C@H](O)[C@@H](O)[C@H]2Cc2ccccc2)ccc1F` to `CNc1cccc(CN2C(=O)N(Cc3ccc4[nH]ncc4c3)[C@H](Cc3ccccc3)[C@H](O)[C@@H](O)[C@H]2Cc2ccccc2)c1`, the Cmax rises from 0.67 µM to 8 µM (12-fold).

`CC(=O)c1cccc(CN2C(=O)N(Cc3ccc4[nH]ncc4c3)[C@H](Cc3ccccc3)[C@H](O)[C@@H](O)[C@H]2Cc2ccccc2)c1` gave a Cmax of 1.3 µM.
